Data: ChEMBL document CHEMBL1137371, “Pyrazolidine-3,5-diones and 5-hydroxy-1H-pyrazol-3(2H)-ones, inhibitors of UDP-N-acetylenolpyruvyl glucosamine reductase” (J Med Chem, 2006)
In brackets after ≈: the same amount, converted by molar mass. Activity calls are given as the source filed them. No cut-off for these calls is given here.

How the values were obtained:
Staphylococcus aureus = test: Antibacterial activity against methicillin resistant Staphylococcus aureus GC 1131 by micro-broth dilution method; assay type: functional
Streptococcus pneumoniae [1] = test: Antibacterial activity against penicillin resistant Streptococcus pneumoniae GC 1894 by microbroth dilution method; assay type: functional
Streptococcus pneumoniae [2] = test: Antibacterial activity against Streptococcus pneumoniae in presence of 4% bovine serum albumin; assay type: functional
Candida albicans = test: Antibacterial activity against Candida albicans by micro-broth dilution method; assay type: functional, organism-based
Outline: (§1)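 Broth microdilution in Mueller-Hinton II medium per NCCLS recommendations. Inoculum 5 × 10⁵ cfu/mL, compound range 0.06-128 µg/mL. MIC read after 18 h at 35 °C in ambient air.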

Escherichia coli = test: Antibacterial activity against Escherichia coli GC 4560 (imp) by micro-broth dilution method; assay type: functional; outline: as §1
[3] = molecular target: T1, UDP-N-acetylenolpyruvoylglucosamine reductase (Escherichia coli K-12, UniProt P08373); test: Inhibition of MurB activity
T1 sequence (P08373 whole entry): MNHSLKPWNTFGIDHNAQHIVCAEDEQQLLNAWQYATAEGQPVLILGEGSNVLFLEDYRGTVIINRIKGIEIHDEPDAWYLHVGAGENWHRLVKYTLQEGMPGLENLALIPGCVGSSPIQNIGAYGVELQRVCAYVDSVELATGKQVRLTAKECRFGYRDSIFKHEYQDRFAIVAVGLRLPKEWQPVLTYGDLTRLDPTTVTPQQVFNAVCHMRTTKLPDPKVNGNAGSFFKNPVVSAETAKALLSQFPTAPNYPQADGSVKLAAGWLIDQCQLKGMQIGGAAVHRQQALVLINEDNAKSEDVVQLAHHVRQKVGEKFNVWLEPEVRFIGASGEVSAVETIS
Outline: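 Recombinant E. coli MurB was expressed in BL21(λDE3) and purified. Enzyme (20 nM) was preincubated 20 min with inhibitor at 1.6, 3.2, 6.4, 12.8, 25 and 50 µM. Reaction in 50 mM Tris-HCl pH 8.0 with 10 mM KCl, 50 µM enolpyruvyl UDP-GlcNAc and 100 µM NADPH. NADPH oxidation followed as A340 decrease over 5 min. IC50 from sigmoid Hill fit, mean of three runs.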

Enterococcus faecalis = test: Antibacterial activity against vancomycin resistant Enterococcus faecalis GC 2242 by microbroth dilution method; assay type: functional
[4] = tested on: Staphylococcus epidermidis; test: Inhibition of soluble peptidoglycan biosynthesis in Staphylococcus epidermidis; assay type: functional, organism-based
Outline: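 S. epidermidis was grown in BHI to OD600 0.6, washed and concentrated tenfold in cell-wall-enriched medium. Cells incubated with 50 µg/mL chloramphenicol, 100 µg/mL penicillin G, [¹⁴C]-GlcNAc (2.9 µM/40 nCi) and compound at 0-25 µg/mL, 1 h, 37 °C, shaking. Supernatant precipitated with 5% TCA/0.4% BSA, 30 min at 4 °C, then filtered and scintillation counted.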

[5] = Staphylococcus aureus, GC 1131, read-out: MIC
[6] = Streptococcus pneumoniae, GC 1894, read-out: MIC
[7] = Escherichia coli, GC 4560, read-out: MIC
[8] = Enterococcus faecalis, GC 2242, read-out: MIC

| SMILES | MIC (Staphylococcus aureus) [µg/mL] | MIC (Streptococcus pneumoniae [1]) [µg/mL] | MIC (Streptococcus pneumoniae [2]) [µg/mL] | Activity (Candida albicans) | MIC (Escherichia coli) [µg/mL] | IC50 [3] [µM] | MIC (Enterococcus faecalis) [µg/mL] | MIC (Staphylococcus aureus; [5]) [µg/mL] | MIC (Streptococcus pneumoniae [1]; [6]) [µg/mL] | IC50 [4] [µM] | MIC (Escherichia coli; [7]) [µg/mL] | MIC (Enterococcus faecalis; [8]) [µg/mL] |
| --- | --- | --- | --- | --- | --- | --- | --- | --- | --- | --- | --- | --- |
| O=C(c1ccc(Cl)cc1)c1c(O)n(-c2ccc(Cl)cc2)n(-c2ccc(Cl)cc2)c1=O | 5.7 (≈ 12.4 µM) | 0.72 (≈ 1.57 µM) | > 128 | inactive | 23 (≈ 50 µM) | 11 | 1.4 (≈ 3.05 µM) |  |  |  |  |  |
| O=C(c1ccc(-c2ccccc2)cc1)c1c(O)n(-c2ccc(Cl)cc2)n(-c2ccc(Cl)cc2)c1=O |  |  | > 128 | inactive |  | 6.1 |  | 3.1 (≈ 6.18 µM) | 0.3 (≈ 0.598 µM) | 4.9 | > 100 | 0.39 (≈ 0.778 µM) |
| O=C(Nc1ccc(Cl)cc1)c1c(O)n(-c2ccccc2)n(-c2ccccc2)c1=O |  |  | > 128 | inactive |  | 54 |  | 32 (≈ 78.8 µM) | 0.5 (≈ 1.23 µM) |  | > 128 | 1 (≈ 2.46 µM) |
| O=C1CC(=O)N(c2ccc(F)cc2)N1c1ccc(F)cc1 |  |  |  |  |  | > 87 |  | 128 (≈ 444 µM) | 64 (≈ 222 µM) |  | 64 (≈ 222 µM) | 128 (≈ 444 µM) |
| COc1ccc(CC(=O)c2c(O)n(-c3ccc(Cl)cc3)n(-c3ccc(Cl)cc3)c2=O)cc1 |  |  | > 128 | inactive |  | 40 |  | 11.7 (≈ 24.9 µM) | 0.73 (≈ 1.56 µM) |  | > 94 | 1.4 (≈ 2.98 µM) |
| COc1ccc(NC(=O)c2c(O)n(-c3ccc(Cl)cc3)n(-c3ccc(Cl)cc3)c2=O)cc1 |  |  |  | inactive | >128 | 16 |  |  |  |  |  |  |
| O=C(c1cccs1)c1c(O)n(-c2ccc(Cl)cc2)n(-c2ccc(Cl)cc2)c1=O |  |  | > 128 | inactive |  | 5.8 |  | 5.4 (≈ 12.5 µM) | 0.67 (≈ 1.55 µM) | 1 | 21.6 (≈ 50.1 µM) | 1.3 (≈ 3.01 µM) |
| Cc1ccc(NC(=O)c2c(O)n(-c3ccc(Cl)c(Cl)c3)n(-c3ccc(Cl)c(Cl)c3)c2=O)cc1 |  |  | > 128 | inactive |  | 4.8 |  | 16 (≈ 30.6 µM) | < 0.12 | 4 | > 128 | 0.25 (≈ 0.478 µM) |
| O=C(Nc1ccc(Cl)c(Cl)c1)c1c(O)n(-c2ccc(Cl)c(Cl)c2)n(-c2ccc(Cl)c(Cl)c2)c1=O |  |  | > 128 | inactive |  | 4.8 |  | 64 (≈ 111 µM) | 0.5 (≈ 0.865 µM) |  | > 128 | 0.5 (≈ 0.865 µM) |
| COc1ccc(C(=O)c2c(O)n(-c3ccc(Cl)cc3)n(-c3ccc(Cl)cc3)c2=O)cc1 |  | 2.8 (≈ 6.15 µM) | > 128 | inactive | 23 (≈ 50.5 µM) | 10 | 5.7 (≈ 12.5 µM) | 11.3 (≈ 24.8 µM) |  |  |  |  |
| O=C(Nc1ccc(C(F)(F)F)cc1)c1c(O)n(-c2cccc(Cl)c2)n(-c2cccc(Cl)c2)c1=O |  |  | > 128 | inactive |  | 8.7 |  | 0.5 (≈ 0.984 µM) | < 0.12 | 2.2 | 64 (≈ 126 µM) | < 0.12 |
| O=C(Nc1ccc(C(F)(F)F)cc1)c1c(O)n(-c2ccc(Cl)cc2)n(-c2ccc(Cl)cc2)c1=O |  |  |  | inactive | 16 (≈ 31.5 µM) | 5.9 |  |  |  | 8.3 |  |  |
| O=C1CC(=O)N(c2cccc(Cl)c2)N1c1cccc(Cl)c1 |  |  |  |  |  | 68.5 |  | 16 (≈ 49.8 µM) | 8 (≈ 24.9 µM) | 56 | 200 (≈ 623 µM) | 16 (≈ 49.8 µM) |
| O=C(Nc1ccc(Cl)cc1)c1c(O)n(-c2ccc(Cl)cc2)n(-c2ccc(Cl)cc2)c1=O |  |  |  | inactive | 2 (≈ 4.21 µM) | 13.7 |  |  |  | 42.2 |  |  |
| O=C1CC(=O)N(c2ccc(Cl)c(Cl)c2)N1c1ccc(Cl)c(Cl)c1 |  |  |  |  |  | 25.1 |  | 8 (≈ 20.5 µM) | 4 (≈ 10.3 µM) | 41 | 32 (≈ 82 µM) | 8 (≈ 20.5 µM) |
| O=C(c1ccc(C(F)(F)F)cc1)c1c(O)n(-c2ccc(Cl)cc2)n(-c2ccc(Cl)cc2)c1=O |  | 0.5 (≈ 1.01 µM) | > 128 | inactive |  | 15 | 2 (≈ 4.05 µM) | 8 (≈ 16.2 µM) |  |  | 16 (≈ 32.4 µM) |  |
| O=C1CC(=O)N(c2ccccc2)N1c1ccccc1 |  |  |  |  |  | > 100 |  |  |  |  |  |  |
| O=C(Nc1ccc(Cl)cc1)c1c(O)n(-c2cccc(Cl)c2)n(-c2cccc(Cl)c2)c1=O |  |  | > 128 | inactive |  | 8.6 |  | 0.5 (≈ 1.05 µM) | < 0.12 | 3 | > 128 | 0.25 (≈ 0.527 µM) |
| O=C(Nc1ccc(Br)cc1)c1c(O)n(-c2ccccc2)n(-c2ccccc2)c1=O |  |  | > 128 | inactive |  | 42 |  | 16 (≈ 35.5 µM) | 1 (≈ 2.22 µM) |  | > 128 | 1 (≈ 2.22 µM) |
| CCCCOc1ccc(C(=O)c2c(O)n(-c3ccc(Cl)cc3)n(-c3ccc(Cl)cc3)c2=O)cc1 |  |  | > 128 | inactive |  | 4.5 |  | 1.6 (≈ 3.22 µM) | 0.39 (≈ 0.784 µM) | 7.3 | > 100 | 0.39 (≈ 0.784 µM) |
| O=C1C(=C(O)c2ccc(Cl)c(Cl)c2)C(=O)N(c2ccc(Cl)cc2)N1c1ccc(Cl)cc1 |  |  | > 128 | inactive |  | 13 |  | 6.2 (≈ 12.5 µM) | 0.39 (≈ 0.789 µM) |  | 49 (≈ 99.2 µM) | 0.77 (≈ 1.56 µM) |
| O=C(c1ccc(OC(F)(F)F)cc1)c1c(O)n(-c2ccc(Cl)cc2)n(-c2ccc(Cl)cc2)c1=O |  |  | > 128 | inactive |  | 5.4 |  | 12.7 (≈ 24.9 µM) | 0.79 (≈ 1.55 µM) | 2 | 25.4 (≈ 49.9 µM) | 0.79 (≈ 1.55 µM) |
| O=C1CC(=O)N(c2ccc(Cl)cc2)N1c1ccc(Cl)cc1 |  |  |  |  |  | 71.6 |  | 8 (≈ 24.9 µM) | 8 (≈ 24.9 µM) |  | 16 (≈ 49.8 µM) | 8 (≈ 24.9 µM) |
| O=C(Nc1ccccc1)c1c(O)n(-c2ccccc2)n(-c2ccccc2)c1=O |  |  | > 128 | inactive |  | 54 |  | 64 (≈ 172 µM) | 16 (≈ 43.1 µM) |  | > 128 | 8 (≈ 21.5 µM) |
